Experimental data: ChEMBL document CHEMBL1177806, “Synthesis and biological activity of halophenols as potent antioxidant and cytoprotective agents” (Bioorg Med Chem Lett, 2010)
The source made the active and inactive calls. The calls are words filed in the database; no cut-off is given here.

Columns and labels:
[1] = Antioxidant activity assessed as DPPH scavenging activity after 4 hrs […]; assay type: functional
[2] = test system: HUVEC; experiment: Cytoprotective activity against H2O2-induced cell injury in HUVEC cells at 5 ug/mL after 4 hrs […]; assay type: functional, cell-based; settings: Homo sapiens
[3] = Antioxidant activity assessed as DPPH scavenging activity at 100 ug/mL; assay type: functional
[4] = test system: HUVEC; experiment: Cytoprotective activity against H2O2-induced cell injury in HUVEC cells; assay type: functional, cell-based; settings: Homo sapiens
Method in brief: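 Cytoprotection was measured in human umbilical vein endothelial cells (HUVEC) injured with hydrogen peroxide and reported as EC50.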

Compound | IC50 [1] [µM] | Activity [2] | Activity [3] | EC50 [4] [µM]
O=C(c1ccc(O)c(O)c1)c1c(Cl)c(O)c(O)c(O)c1Cl | 87.3 | inactive |  | 
COc1ccc(C(=O)c2c(Br)c(OC)c(OC)c(OC)c2Br)cc1OC |  | inactive | inactive | 
O=C(c1ccccc1)c1cc(O)c(O)c(Br)c1Br | 87.7 |  |  | 0.8
Oc1cc(Cc2ccccc2)c(Br)c(Br)c1O | 88 |  |  | 3.9
COc1ccc(Cc2ccc(Cl)cc2)cc1OC |  | inactive | inactive | 
Oc1ccc(Cc2c(Br)c(O)c(O)c(O)c2Br)cc1O | 84.2 | inactive |  | 
COc1ccc(Cc2cc(OC)c(OC)cc2Br)cc1Br |  | inactive | inactive | 
COc1ccc(Cc2c(Cl)c(OC)c(OC)c(OC)c2Cl)cc1OC |  | inactive | inactive | 
O=C(c1ccc(O)c(O)c1)c1ccccc1Cl | 113 | inactive |  | 
Oc1cc(Br)c(Cc2cc(Br)ccc2O)cc1O | 88.5 |  |  | 1.1
COc1cc(Br)c(C(=O)c2cc(Br)ccc2OC)cc1OC |  | inactive | inactive | 
O=C(c1ccc(Cl)cc1)c1ccc(O)c(O)c1 | 103 |  |  | 8.9
Oc1ccc(Cc2cccc(Cl)c2)cc1O | 223 | inactive |  | 
COc1ccc(C(=O)c2ccc(Cl)cc2)cc1OC |  | inactive | inactive | 
Cc1cc(C(C)(C)C)c(O)c(C(C)(C)C)c1 [BUTYLATED HYDROXYTOLUENE] | 169 |  |  | 
Oc1cc(Br)c(Cc2ccccc2)cc1O | 164 |  |  | 12.2
COc1cc(Cc2ccccc2)c(Br)c(Br)c1OC |  | inactive | inactive | 
O=C(c1ccc(O)c(O)c1)c1c(Br)c(O)c(O)c(O)c1Br | 96.2 | inactive |  | 
O=C(c1cccc(Cl)c1)c1ccc(O)c(O)c1 | 110 |  |  | 5

Compound | IC50 [1] [µM] | Activity [2] | Activity [3] | EC50 [4] [µM]
COc1ccc(Cc2cccc(Cl)c2)cc1OC |  | inactive | inactive | 
COc1cc(Br)c(Cc2ccccc2)cc1OC |  | inactive | inactive | 
O=c1c(O)c(-c2ccc(O)c(O)c2)oc2cc(O)cc(O)c12 [QUERCETIN] |  |  |  | 18
COc1cc(C(=O)c2ccccc2)c(Br)c(Br)c1OC |  | inactive | inactive | 
COc1ccc(C(=O)c2ccccc2)cc1OC |  | inactive | inactive | 
COc1cc(Br)c(C(=O)c2ccccc2)cc1OC |  | inactive | inactive | 
Oc1ccc(Cc2ccc(Cl)cc2)cc1O | 202 |  |  | 8.8
O=C(c1ccccc1)c1cc(O)c(O)cc1Br | 84 |  |  | 11.5
O=C(c1cc(Br)ccc1O)c1cc(O)c(O)cc1Br | 79.6 |  |  | 0.4
O=C(c1ccc(O)c(Br)c1)c1cc(O)c(O)cc1Br | 61.6 |  |  | 2
Oc1ccc(Cc2c(Cl)c(O)c(O)c(O)c2Cl)cc1O | 102 | inactive |  | 
COc1ccc(Cc2ccccc2Cl)cc1OC |  | inactive | inactive | 
Oc1ccc(Cc2ccccc2Cl)cc1O | 131 | inactive |  | 
COc1ccc(Cc2c(Br)c(OC)c(OC)c(OC)c2Br)cc1OC |  | inactive | inactive | 
COc1ccc(C(=O)c2cc(OC)c(OC)cc2Br)cc1Br |  | inactive | inactive | 
COc1ccc(C(=O)c2c(Cl)c(OC)c(OC)c(OC)c2Cl)cc1OC |  | inactive | inactive | 
Oc1cc(Br)c(Cc2ccc(O)c(Br)c2)cc1O | 87.4 |  |  | 13
COc1ccc(Br)cc1Cc1cc(OC)c(OC)cc1Br |  | inactive | inactive | 
